An excerpt weighted towards active compounds, which were near 1.7% of everything screened.
Vif imaging: inhibitors of HIV Vif; inhibition, % at 7.49 µM; HEK293T cells, Vif self-association by quenched fluorescence, imaging, 24 h; actives 0.35% (n = 340,000); in the data active = inhibition above about 50%, passing the limit was not always enough; inconclusive = no clear call, values can overlap the other calls; inactive = below about 31%
Runt-SMMHC FRET: blocks binding of human RUNX1 Runt domain to CBFb-SMMHC | Q01196+Q13951 | actives 0.74% (n = 220,000) | inhibition, % at 20 µM | Cerulean-Runt/Venus-CBFb-SMMHC FRET ratio 530/480, 1 h;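 active = mean inhibition across duplicate retests at 20 µM reaching about 50%, limit read from the data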;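 note: 0% = DMSO wells and 100% = wells with excess untagged CBFb-SMMHC; inhibitors lower the FRET ratio by blocking Runt binding to CBFb-SMMHC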
RanGTP-Imp inh: inhibitors of RanGTP-importin-beta interaction, primary screen, biochemical, FRET, CFP-Ran, YFP-importin-beta, homogeneous; cell-free CFP-Ran/YFP-importin-beta FRET ratio; inhibition, % (no concentration beside the values); actives 1.1% (n = 300,000); AID 2216;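 active = more than half of the replicate wells show a fall in the fluorescence ratio signal beyond about 16%, limit read from the data, passing the limit was not always enough; inconclusive = exactly half of the replicate wells pass the set limit; inactive = fewer than half of replicates pass the limit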;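 note: 0% = DMSO wells and 100% = Ran loaded with GDP instead of GTP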
Rce1 inh: yeast Ras-converting enzyme inhibition; yeast membranes, quenched prenylated peptide cleavage fluorescence; calls only; actives 0.27% (n = 290,000);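 active = fall in fluorescence gain of 50% or more versus controls, with final raw signal at or below 3038400; inconclusive = same 50% fall but final raw signal above 3038400; inactive = fall in fluorescence gain under 50%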;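 note: plate controls were neutral control wells for no effect and wells lacking membranes for full effect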
Target sequence (Q03530 whole entry, looked up): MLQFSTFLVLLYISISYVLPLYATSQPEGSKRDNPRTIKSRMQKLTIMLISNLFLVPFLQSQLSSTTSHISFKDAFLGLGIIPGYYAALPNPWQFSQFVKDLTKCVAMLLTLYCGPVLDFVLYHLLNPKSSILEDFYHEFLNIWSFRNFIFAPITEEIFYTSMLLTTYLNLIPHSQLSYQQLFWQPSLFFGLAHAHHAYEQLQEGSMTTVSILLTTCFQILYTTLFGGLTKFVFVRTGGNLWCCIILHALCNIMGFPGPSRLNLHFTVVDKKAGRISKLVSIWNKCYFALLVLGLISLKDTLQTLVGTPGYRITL
Runt-CBFb FRET: blocks binding of human RUNX1 Runt domain to CBFb; actives 0.46% (n = 220,000); Q01196+Q13951; Cerulean-Runt/Venus-CBFb FRET ratio 530/480, 1 h; inhibition, % at 20 µM;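 active = inhibition over about 50% at 20 µM in the single-dose screen, limit read from the data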;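 note: 0% = DMSO wells and 100% = excess unlabeled CBFb competitor control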
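System: Cerulean-labeled Runt domain protein | Quantity: 100 nM of each labeled protein | Schedule: 1 h compound exposure, room temperature | Detection: Fluorescence energy transfer, 422 nm excitation, 530/480 nm emission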
The depositor's hits bear a star; i = inactive; ? = inconclusive; nt = not tested or not shown; + = active, no number.

SMILES | Vif imaging | Runt-SMMHC FRET | RanGTP-Imp inh | Rce1 inh | Runt-CBFb FRET
CC(C)C(O)(C(=O)OCC1=CCN2CCC(O)C12)C(C)O (stereo unspecified) | -11 | nt | nt | nt | nt
CCN(CC)CCNC(=O)c1c(O)c2ccccc2n(Cc2ccccc2)c1=O | nt | 0 | -1 | i | 0
Clc1ccc(C[n+]2c(-c3ccccc3)cc(-c3ccccc3)cc2-c2ccccc2)cc1 | -16 | nt | ? | + | nt
CCC(=O)C(CCN1CCOCC1)(c1ccccc1)c1ccccc1 | 6 | nt | -1 | i | nt
Cc1ccc(N/N=C/c2c(O)n(-c3ccccc3)c(=O)[nH]c2=O)cc1 | -5 | 2 | 1 | i | 2
O=C(Nc1ccc2c(c1)OCO2)c1cn(Cc2ccc(F)cc2)nn1 | 53* | -2 | 8 | i | -4
NC(=O)c1cc(N2CC2)c([N+](=O)[O-])cc1[N+](=O)[O-] | 78* | nt | -1 | i | nt
COc1cccc(-n2c(O)c(C=NCCN3CCNCC3)c(=O)[nH]c2=S)c1 | -12 | nt | 1 | i | nt
CCC(=NCc1cccnc1)c1c(O)n(Cc2ccccc2)c(=O)[nH]c1=O | 3 | 3 | nt | i | 1
O=C(Cc1ccccc1)OCC(=O)c1ccccc1 | -1 | nt | 4 | i | nt
Nc1c(C(=O)NCc2ccco2)c2nc3ccccc3nc2n1CCN1CCOCC1 | -4 | 81* | 46* | i | 41
O=C1NCN(c2ccccc2)C12CCN(C(CCc1ccccc1)c1nnnn1C1CCCC1)CC2 (stereo unspecified) | -2 | nt | nt | nt | nt
CCOC(=O)c1c(N)n(Cc2ccco2)c2nc3ccccc3nc12 | -12 | 70* | nt | nt | 48
COc1ccc(CCNC(=O)c2c(N)n(CCN3CCOCC3)c3nc4ccccc4nc23)cc1OC | -4 | 46 | 55* | i | 19
CN1CCCN(c2ccc([N+](=O)[O-])nc2)CC1 | 52* | nt | -5 | i | nt
O=C(Cc1ccccc1)OCC(=O)c1ccc(F)cc1 | 87* | nt | nt | nt | nt
CCCc1nc2ccc(Br)cc2c(=O)n1-c1ccc([N+](=O)[O-])c(C(F)(F)F)c1 | -22 | 3 | ? | i | -1
CCCCCn1c(=O)c(C(=O)NCCc2ccccc2)c(O)c2ccccc21 | -2 | nt | 1 | i | nt
CCCCCCn1c(N)c(C(=O)NCCN2CCOCC2)c2nc3ccccc3nc21 | -10 | 62* | 70* | i | 28
COc1ccc(-n2c(O)c(/C=C/C=Nc3ccccc3)c(=O)[nH]c2=O)cc1 | 18 | 51* | 20* | i | 15
C[C@@H]1CN([C@H](C)CO)C(=O)CCCn2nncc2CO[C@@H]1CN(C)C(=O)Oc1ccc2ccccc2c1 | -1 | nt | nt | nt | nt
C[C@]12CCC3C(CC[C@@H]4C[C@H](O)CC[C@]34C)C1CCC2=O (stereo partly specified) | 8 | nt | nt | nt | nt
COc1ccc(Cn2c(N)c(C(=O)NCc3ccco3)c3nc4ccccc4nc32)cc1 | -12 | 100* | 61* | i | 49
COc1ccc(-n2c(O)c(/C(C)=N/Nc3ccccc3)c(=O)[nH]c2=O)cc1 | 18 | 0 | 2 | i | -1
O=C(NCCN1CCOCC1)c1ccc(Cl)nc1 | -5 | 2 | -1 | i | 0
SMILES | Vif imaging | Runt-SMMHC FRET | RanGTP-Imp inh | Rce1 inh | Runt-CBFb FRET
Cc1nn(Cc2ccccc2)c(C)c1C(=O)NCc1ccccc1 | -5 | -1 | -6 | nt | -1
O=C1C2CC(CN3CCCCC23)C2CCCCN12 (stereo unspecified) | 11 | nt | nt | nt | nt
NS(=O)(=O)c1ccc(N=Cc2c(O)n(-c3ccccc3)c(=O)[nH]c2=O)cc1 | 1 | -8 | 8 | i | 0
Cc1ccc(-n2c(O)c(/C=C/C=Nc3ccccc3)c(=O)[nH]c2=O)cc1 | 7 | 66* | 68* | i | 19
CN1CCN(c2ccc([N+](=O)[O-])c(N3CCCCC3)c2)CC1 | -4 | 1 | ? | i | -2
O=c1[nH]c(=O)n(-c2ccccc2)c(O)c1/C=C/C=Nc1ccccc1 | -9 | 60* | 58* | i | 46
Cc1cc(C)c2c(c1)-c1cc(C)nn1C(c1cccnc1)N2 (stereo unspecified) | nt | -5 | 4 | i | 0
COC(=O)C1=C(c2ccc(OCc3ccccc3)cc2)C[C@@H]2CC[C@H]1N2C(=O)NCCc1ccc(F)cc1 | 2 | nt | nt | nt | nt
COc1cc2c(c(OC)c1OC)-c1ccc(SC)c(=O)cc1C(NC(C)=O)CC2 (stereo unspecified) | -1 | nt | nt | nt | nt
COCC(C)OC(=O)c1c(N)n(Cc2ccco2)c2nc3ccccc3nc12 (stereo unspecified) | -3 | 74 | 10 | i | nt
O=C(O)C(O)(c1ccc(Cl)cc1)C1(O)CCCC1 (stereo unspecified) | 13 | nt | nt | nt | nt
C=CCn1c(O)c(/C=C/C=Nc2ccccc2)c(=O)[nH]c1=O | -4 | 77* | 29* | i | 39
Nc1c(C(=O)NCc2ccco2)c2nc3ccccc3nc2n1Cc1ccccc1 | -3 | 76* | 55* | i | 68*
COc1ccc(CCNCc2ccccn2)cc1OC | -1 | 0 | -4 | i | 0
C/C=C1\NC(=O)[C@H](C)NC(=O)[C@@H](NC(=O)[C@H](Cc2ccc(O)cc2)NC(=O)[C@@H](NC(=O)/C(C)=C/C)C(C)C)[C@@H](C)OC(=O)[C@H](CCCc2ccc(O)cc2)NC(=O)[C@@H](CCC(=O)O)NC1=O | 7 | nt | nt | nt | nt
O=C(Cc1ccccc1)OCn1nnc2ccccc2c1=O | 140* | -1 | 4 | i | -2
CN(C)CCNC(=O)c1cccn(Cc2cc(C(F)(F)F)cc(C(F)(F)F)c2)c1=O | 4 | 2 | 0 | + | -4
Nc1c(C(=O)NCc2ccco2)c2nc3ccccc3nc2n1Cc1ccc(F)cc1 | -4 | 74* | 43* | i | 16
O=c1[nH]c(=O)n(C2CCCCC2)c(O)c1/C=C/C=Nc1ccccc1 | 10 | 81* | 61* | i | -3
CCOC(=O)[C@@H]1[C@H]2COc3ccc(Br)cc3[C@@H]2N2C(=O)N(c3cccc(C)c3)C(=O)[C@]12C | 4 | nt | 0 | + | nt
CNc1cc(N2CCNCC2)ccc1[N+](=O)[O-] | 51* | -6 | -5 | i | 0
COC(=O)C1=C(c2ccc(OCc3ccccc3)c(F)c2)C[C@@H]2CC[C@H]1N2C | -3 | nt | nt | nt | nt
Fc1ccc(C[n+]2c(-c3ccccc3)cc(-c3ccccc3)cc2-c2ccccc2)cc1 | nt | nt | -3 | i | nt
O=C(Cn1ncc2c3ccccc3n(Cc3cccc(Cl)c3)c2c1=O)N1CCC2(CC1)OCCO2 | 56* | -10 | -4 | i | -5
Cc1cc(=O)oc2cc3c(cc12)CCCN3 | 4 | nt | 84* | i | nt
COc1ccc(OC(=O)N(C)C[C@@H]2OCc3cnnn3CCCC(=O)N([C@H](C)CO)C[C@H]2C)cc1 | -1 | nt | nt | nt | nt
CCCCCn1c(N)c(C(=O)NCCN2CCOCC2)c2nc3ccccc3nc21 | -4 | 94* | 60* | i | 1

Assay outcomes (PubChem)
